The source of these data is ChEMBL document CHEMBL3797056, “An evaluation of Minor Groove Binders as anti-Trypanosoma brucei brucei therapeutics” (Eur J Med Chem, 2016).

Calls of active or inactive are those of the source. No cut-off for these calls is given here.

Series [1] is described as follows: Selectivity index, ratio of IC50 for HEK293 cells to IC50 for Trypanosoma brucei brucei Lister 427 bloodstream forms. In kind it is toxicity, cell-based. To be noted: human, read-out: Ratio IC50.
The next series deals with HEK293. Briefly: Cytotoxicity against HEK293 cells assessed as growth inhibition after 72 hrs by alamar blue viability assay. The series is classed as cell-based. To be noted: Homo sapiens, HEK293, 72 h. The gist of the method: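 HEK 293 cells kept in DMEM + 10% FBS at 37 °C, 5% CO2, harvested at 80% confluence, 2000 cells/well, equilibrated overnight. Serial compound dilutions for 72 h; puromycin positive control, 0.4% DMSO negative. […] Two experiments, duplicate points.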
In general terms: The colour change of resazurin is a common sign of viable cells or microbes.

A short description of series [2]: Drug uptake in Trypanosoma brucei brucei Lister 427 bloodstream forms nucleus at 50 uM after 2 hrs by FITC/DsRed staining based fluorescence microscopic analysis. In kind it is ADME. The gist of the method: (§1)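 Parasites at 1 × 10^7 cells/mL exposed to 50 μM compound for 2 h at 37 °C, humidified 5% CO2. Washed in PBS, mixed 1:1 with 2% w/v low-melting agarose and spread under a coverslip for fluorescence microscopy.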

Series [3] has as its system Trypanosoma brucei brucei. The experiment in a line: Binding affinity to kinetoplast DNA in Trypanosoma brucei brucei Lister 427 bloodstream forms at 50 uM after 2 hrs by FITC/DsRed staining based fluorescence microscopic analysis. The method in brief: as §1
The test system of series [4] is Trypanosoma brucei brucei. The experiment in a line: Antitrypanosomal activity against Trypanosoma brucei brucei Lister 427 bloodstream forms incubated for 48 hrs by alamar blue assay. The series is classed as functional, organism-based. Conditions: Lister 427, 48 h.

The IC50 is the concentration needed to halve the response being measured. With `CC(C)CCc1sc(NC(=O)c2cc(NC(=O)c3ccc(/C=C/c4ccc5ccccc5c4)cc3)cn2C)nc1C(=O)NCCN1CCOCC1`, the selectivity ratio in series [1] is more than 500. For the same compound, the IC50 in the series on HEK293 was more than 20 µM.

`Cn1cc(NC(=O)c2cc(NC(=O)c3cc(NC(=O)c4cc5ccccc5cn4)cn3C)cn2C)cc1C(=O)NCCCN1CCOCC1`: the selectivity ratio in series [1] is more than 2940. Further, in the series on HEK293, the IC50 is more than 20 µM.

Turning to `Cn1cc(NC(=O)c2cc(NC(=O)c3ccc(/C=C/c4ccc5nonc5c4)cc3)cn2C)cc1C(=O)NCCN1CCOCC1`, the selectivity ratio in series [1] was more than 1050. For the same compound, the IC50 in the series on HEK293 is more than 20 µM.

Turning to `CC(C)CCc1sc(NC(=O)c2cc(NC(=O)c3cc(/C=C/c4ccc([N+](=O)[O-])cc4)cn3C)cn2C)nc1C(=O)NCCN1CCOCC1`, the selectivity ratio in series [1] was more than 1850.

Regarding `CN(C)c1ccc(/C=C/c2ccc(C(=O)Nc3cc(C(=O)Nc4cc(C(=O)NCCN5CCOCC5)n(C)c4)n(C)c3)cn2)cc1`, the Drug uptake entry in series [2] is “Active”. The outcome in series [3] was Active.

In series [4], `COc1cccc(C(=N)Nc2cc(C(=O)Nc3cc(C(=O)Nc4nc(C(=O)NCCN5CCOCC5)c(C(C)C)s4)n(C)c3)n(C)c2)c1` had an IC50 of more than 75 µM.

With `Cn1cc(NC(=O)c2cc(NC(=O)c3ccc(/C=C/c4ccc5nsnc5c4)cc3)cn2C)cc1C(=O)NCCN1CCOCC1`, the selectivity ratio in series [1] was more than 2740. The IC50 with HEK293 was more than 20 µM.

Consider `Cn1cc(NC(=O)c2cc(NC(=O)c3cc(NC=O)cn3C)cn2C)cc1C(=O)NCCN1CCOCC1`, for which 48 µM corresponded to half-maximal inhibition in series [4] (IC50).
